KCNQ1 block: inhibitors of human KCNQ1 potassium channel. P51787. CHO-K1 KCNQ1, FluxOR thallium flux fluorescence; hits give high values. B-score at 10 µM. 1.3% of 310,000 active. AID 2642;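 active means compounds whose thallium flux B-score, printed positive for inhibition, exceeds three library SD while starting fluorescence stays within three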;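 further: channel opened by potassium depolarization with thallium stimulus after 20 min compound exposure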
KCNK9 inh: human KCNK9 channel inhibition; Q9NPC2; HEK293 KCNK9, FluxOR thallium flux fluorescence; hits give low values; B-score at 10 µM; 1.2% of 310,000 active; AID 488922;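 active means ratio B-score over 3 SD below the library mean, with starting fluorescence within 5 SD of its mean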;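 further: negative B-score means less thallium flux so channel inhibition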
Target sequence (Q9NPC2 whole entry, looked up): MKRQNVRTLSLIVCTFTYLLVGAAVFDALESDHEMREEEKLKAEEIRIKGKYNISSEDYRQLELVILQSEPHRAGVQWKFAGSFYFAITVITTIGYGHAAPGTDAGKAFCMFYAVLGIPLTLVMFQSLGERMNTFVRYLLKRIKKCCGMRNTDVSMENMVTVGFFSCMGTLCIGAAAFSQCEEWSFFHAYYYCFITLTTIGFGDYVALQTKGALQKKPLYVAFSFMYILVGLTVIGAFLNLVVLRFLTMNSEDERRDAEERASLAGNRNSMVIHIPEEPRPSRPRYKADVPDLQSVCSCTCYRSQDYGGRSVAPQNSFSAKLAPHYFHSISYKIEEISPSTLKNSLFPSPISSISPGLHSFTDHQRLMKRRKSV
Kir21 inh: blocks the mouse Kir2.1 inward-rectifier potassium channel. P35561. HEK293-Kir2.1, FluxOR thallium flux fluorescence; hits give low values. B-score at 10 µM. 0.85% of 310,000 active. AID 1672;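 active means fluorescence ratio B-score at or below minus 3 SD of library scores, with starting-brightness B-score within 2 SD, cut at about -4.2 in these data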;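 further: channel flux triggered by added potassium and thallium sulfate stimulus; B-score of peak minus minimum fluorescence over baseline after thallium stimulus; more negative B-score means stronger Kir2.1 block with less thallium influx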
hERG protect: compounds protecting human hERG from proarrhythmic drug block; Q12809; CHO-hERG, FluxOR thallium flux, dofetilide IC70 present; activation (rescue from dofetilide block), less the hit threshold, % at 10 µM; 0.51% of 310,000 active; AID 1511;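 active means activation above the mean of controls blocked by dofetilide plus 5 SD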;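 further: thallium influx through hERG after potassium depolarization seen as dye fluorescence rise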
KCNK3 block: human KCNK3 channel inhibition, primary screen; O14649; CHO-KCNK3 thallium flux, FluxOR fluorescence; hits give low values; B-score at 10 µM; 0.84% of 340,000 active;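 active means B-score under library mean minus 4 SD, starting fluorescence ratio at most library mean plus 5 SD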;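 further: more negative B-score means stronger inhibition of thallium flux through KCNK3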
KCNQ1 act: potentiators or activators of human KCNQ1 potassium channel; B-score at 10 µM; AID 2648; CHO-K1 KCNQ1, thallium flux FluxOR fluorescence; hits give high values; 0.35% of 310,000 active;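 active means fluorescence ratio B-score, a plate-corrected score, at least three library SD, with initial intensity B-score within 5 SD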
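Assay system: CHO-K1 cells stably expressing KCNQ1. Medium: assay buffer for compound exposure, DMSO matched across wells. Timing: 37 °C overnight plating, 90-min dark dye load, 20-min compound pretreatment. Signal: kinetic FluxOR fluorescence, 10 s baseline plus 110 s post-stimulus.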
* = called active by the depositor; i = inactive; · = no result given. A selection: hits, their analogues and other compounds. The true share with any hit is near 3.8%.

SMILES	KCNQ1 block	KCNK9 inh	Kir21 inh	hERG protect	KCNK3 block	KCNQ1 act
CC(=O)N1N=C(c2ccc(C(C)(C)C)cc2)OC1(C)C	i	i	-0.96	-11	i	i
Cc1cc2nc(-c3ccc(SCc4ccccc4C#N)nc3)[nH]c2cc1C	7*	i	-0.95	-1	i	i
Cc1ccc(NS(=O)(=O)c2ccccc2Cl)c2c1CC(C)(C)O2	i	i	-4.4*	-13	i	i
CN1CCN(NC(=O)c2cc(-c3ccc(Cl)s3)nc3ccccc23)CC1	i	i	-4.5*	-12	i	i
CC1CC(C)CN(c2ncc3c(n2)CC(c2ccc(Cl)cc2)CC3=O)C1 (stereo unspecified)	6*	i	1	-10	i	i
CC(C)(C)c1cc(-c2n[nH]c(=S)n2-c2ccccc2F)n[nH]1	i	i	0.37	9.1*	i	i
CCc1c(C)sc(NC(=O)CN2CCN(C(=O)c3ccco3)CC2)c1C(=O)OC	i	i	0.28	1	i	22*
Nn1c(=S)[nH]c2sc3c(c2c1=O)CCCC3	i	i	0.49	-3	i	i
O=[N+]([O-])c1ccc2nc(/C=C/c3ccc(Cl)cc3)[nH]c2c1	11*	i	0.67	-14	i	i
CC(NC(=O)C1CC1)C(c1cccs1)N1CCOCC1 (stereo unspecified)	i	i	1.6	-7	i	i
CC1(C)Nc2ccc(O)cc2-c2c1ssc2=S	i	i	-12*	-8	i	i
O=C(CSc1ncn[nH]1)c1cccc([N+](=O)[O-])c1	i	i	-0.13	-2	i	i
Cc1cc(C)c(OCCNCc2ccccc2)c(C)c1	i	i	-5*	-5	i	i
CCOc1ccc(NC(=O)COC(=O)c2cc(=O)c3ccccc3o2)cc1	·	·	·	·	i	·
O=C(NC(=S)Nc1cc(C(F)(F)F)ccc1Cl)c1ccccc1	i	i	1.3	4.7*	i	i
CCN1CCN(CCOc2cccc(Oc3ccccc3)c2)CC1	i	i	-4.5*	-5	i	i
O=C(COc1ccc(C(=O)c2ccccc2)cc1)Nc1cccnc1	i	i	0.53	16*	i	i
CC(=O)Oc1ccc(C(=O)Nc2cccc(C(=O)c3ccc(C)c(C)c3)c2)cc1	6*	i	-2	-7	i	i
O=C(c1ccc(S(=O)(=O)N2CCCCCC2)cc1)N1CCN(c2ccccc2)CC1	i	i	0.45	-4	i	i
c1ccc(Nc2ncnc3sc4c(c23)CCC4)cc1	i	i	0.92	5.2*	i	i
C[C@H](CO)N1C[C@H](C)[C@@H](CN(C)S(=O)(=O)c2ccc(F)cc2)Oc2c(NC(=O)CCC(F)(F)F)cccc2C1=O	·	·	·	·	i	·
O=C(CCn1c(=O)[nH]c2ccsc2c1=O)N1CCN(c2ccc([N+](=O)[O-])cc2)CC1	i	i	0.97	-10	i	i
COc1ccc(Br)cc1CSC(=N)N	i	i	-0.23	-9	i	i
Cc1cc(Cl)c2oc(C(=O)N(C)C3CCOC3)c(C)c2c1 (stereo unspecified)	i	i	-1.1	-8	i	i
CCOP(=O)(OCC)c1nc(-c2ccc(F)cc2)oc1NCc1ccccc1	i	-6.6*	-1.6	-11	i	i
SMILES	KCNQ1 block	KCNK9 inh	Kir21 inh	hERG protect	KCNK3 block	KCNQ1 act
CCc1ccc(C2=CC(c3cc(Br)ccc3F)n3ncnc3N2)cc1 (stereo unspecified)	·	·	·	·	-8.9*	·
CC1CN(S(=O)(=O)c2ccc(-c3nc4ccccc4s3)cc2)CC(C)O1 (stereo unspecified)	i	i	-0.25	4.6*	i	i
COc1cc(/C=N/N2CCN(Cc3ccc(Cl)cc3)CC2)cc(Br)c1O	i	i	-1.8	-4	i	i
CNc1nc(SC)nc2ccccc12	i	i	-1.5	6.6*	i	i
CCOC(=O)CCCCCCCCC(=O)Nc1ccc(-n2[nH]c(=O)cc2C)cc1	·	·	·	·	i	·
O=C(NCC1CCCO1)c1nc2c(nnn2Cc2ccccc2Cl)c(=O)[nH]1 (stereo unspecified)	i	i	-0.11	0	i	i
CCCCCCCC/C=C\CCCCCCCC(=O)O	i	i	1.4	13*	i	i
CN1C(=O)/C(=N\OC(=O)c2cccc3ccccc23)c2ccccc21	i	i	0.54	11*	i	18*
COc1ccc(C(=O)C2CCCN(Cc3ccc4nonc4c3)C2)c(OC)c1 (stereo unspecified)	i	i	-5.2*	-16	i	i
C=CCc1c(C)nc(-c2ccccc2)nc1N/N=C/c1ccccc1	6*	i	0.41	-12	i	i
N#Cc1c(NC(=O)COC(=O)C2CC3C=CC2C3)oc(-c2ccccc2)c1-c1ccccc1 (stereo unspecified)	10*	i	-0.35	-18	i	i
Cc1ccc(CSc2ncnc3c2cnn3-c2ccc(C)cc2)cc1	i	i	-0.74	-9	i	i
CCOC(=O)C1CCCN(C(=O)c2ccc3c(=O)n(CCOC)c(=S)[nH]c3c2)C1 (stereo unspecified)	i	i	-0.13	-7	i	i
Cc1ccc(C2c3c(-c4ccccc4O)n[nH]c3C(=O)N2Cc2ccncc2)cc1 (stereo unspecified)	i	i	-0.81	12*	i	i
COc1ccccc1/C=N/Nc1cc(N(C)C)nc(N(C)C)n1	6*	i	-0.29	-7	i	i
O=c1[nH]c(COc2ccc(Br)cc2Cl)nc2ccccc12	i	i	0.16	-8	i	i
CCCCNC(=S)N(C)/N=C/c1ccc2c(c1)OCO2	i	i	0.04	-10	i	i
Cc1ccc(C)c(S(=O)(=O)N2CCC(c3nc4c(nnn4Cc4ccc(F)cc4)c(=O)[nH]3)CC2)c1	·	·	·	·	i	·
O=C(NCC1CCCO1)c1cccc(S(=O)(=O)NCc2ccccc2)c1 (stereo unspecified)	i	i	0.87	-11	i	i
COc1ccc(/C=N/NC(=O)COc2ccccc2-c2ccccc2)cc1	i	i	1.9	-4	i	i
Cc1ccc(CCNC(=O)C(C)n2nc(C)c3c(C)n(-c4ccccc4)nc3c2=O)cc1 (stereo unspecified)	i	i	1.3	-7	i	i
Oc1c(Br)cc(Br)cc1C=Nc1cccc2ncccc12	i	i	1.1	4.8*	i	13*

Compound activity deposited in PubChem by Johns Hopkins Ion Channel Center.
